The results in this text go back to ChEMBL document CHEMBL1124958 (J Med Chem, 1990).

Molecules are shown by their SMILES.

Experiment [1] addresses Serotonin 2 (5-HT2) receptor (Mus musculus) (UniProt Q02152+P34968+P35363). Briefly: Hill number was determined for inhibition of [3H]ketanserin binding to 5-hydroxytryptamine 2 receptor in mouse cerebral cortex. Format: tissue-based. In a few lines: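 Hill numbers taken from seven-point inhibition curves of 0.15 nM [3H]ketanserin binding to washed mouse cortical membranes in 50 mM Tris-HCl pH 7.4, incubated 15 min at 37 °C. Nonspecific binding set with 1 μM methysergide; bound radioligand collected by filtration and counted.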

Experiment [2] has as its target T1, 5-hydroxytryptamine receptor 1A (Mus musculus) (UniProt Q64264).
T1 sequence (whole entry): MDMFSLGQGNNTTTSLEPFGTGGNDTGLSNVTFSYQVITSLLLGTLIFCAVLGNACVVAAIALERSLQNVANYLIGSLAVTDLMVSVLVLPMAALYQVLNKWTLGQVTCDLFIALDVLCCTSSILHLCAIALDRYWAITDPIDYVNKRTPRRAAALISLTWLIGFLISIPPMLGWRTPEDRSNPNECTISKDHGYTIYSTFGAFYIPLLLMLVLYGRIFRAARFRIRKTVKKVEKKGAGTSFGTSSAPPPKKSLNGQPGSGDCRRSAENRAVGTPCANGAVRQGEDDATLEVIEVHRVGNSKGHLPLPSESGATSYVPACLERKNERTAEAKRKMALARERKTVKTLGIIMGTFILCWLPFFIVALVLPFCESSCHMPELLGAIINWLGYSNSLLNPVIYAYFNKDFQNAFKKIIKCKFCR
In words: Hill number was determined for inhibition of [3H]8-OH-DPAT binding to 5-hydroxytryptamine 1A receptor in mouse hippocampus. Type of experiment: tissue-based.

Experiment [3] concerns the target T2, 5-hydroxytryptamine receptor 1A (Mus musculus, UniProt Q64264).
T2 sequence (Q64264 whole entry): T1 sequence (whole entry)
Briefly: Inhibitory activity towards 5-hydroxytryptamine 1A receptor by the displacement of [3H]8-OH-DPAT in mouse hippocampus. Type of experiment: tissue-based. In general terms: Displacement assays read how much labelled ligand stays bound in the presence of the test substance.

In experiment [4] the target is T3, Serotonin 2 (5-HT2) receptor (Mus musculus, UniProt Q02152+P34968+P35363). Briefly: Inhibitory activity towards 5-hydroxytryptamine 2 receptor by the displacement of [3H]ketanserin in mouse cerebral cortex. Type of experiment: tissue-based. Summed up: (§1)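 BALB/cBy mouse cerebral cortex, homogenized in 0.25 M sucrose; 1000g supernatant pelleted at 35000g and washed in 50 mM Tris-HCl pH 7.4. Nonspecific binding defined with 1 μM methysergide. Filtration on GF/B, scintillation counting. IC50 from computer fit of seven-point curves, averaged over 2–5 determinations.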

Experiment [5] concerns the target T2, 5-hydroxytryptamine receptor 1A. In words: Binding affinity towards 5-hydroxytryptamine 1A receptor by the displacement of [3H]8-OH-DPAT in mouse hippocampus. Format: tissue-based. Summed up: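 Membranes incubated in triplicate with 1.2 nM [3H]8-OH-DPAT plus varying analogue concentrations, 30 min at 23 °C, 0.5 mL final volume. Filtered on PEI-pretreated GF/B; scintillation counting. IC50 derived from seven-point inhibition curves.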

The target of experiment [6] is T3, Serotonin 2 (5-HT2) receptor. In words: Binding affinity towards 5-hydroxytryptamine 2 receptor by the displacement of [3H]-ketanserin in mouse cerebral cortex. Type of experiment: tissue-based. Summed up:
as §1

For experiment [7], the species on record is Mus musculus. Briefly: Hill number was determined for inhibition of [3H]8-OH-DPAT binding in mouse hippocampus. Type of experiment: functional. In a few lines: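 Triplicate incubations ran 30 min at 23 °C with 1.2 nM [3H]8-OH-DPAT over varying analogue concentrations, followed by filtration on polyethylenimine-treated GF/B filters and scintillation counting. Inhibition curves had seven points.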

The species entered for experiment [8] is Mus musculus. In words: Hill number was determined for inhibition of [3H]ketanserin binding in mouse cerebral cortex. Type of experiment: tissue-based. Summed up: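 Cerebral cortex from adult BALB/cBy mice was homogenised in ice-cold 0.25 M sucrose pH 7.4. The 1000g supernatant was washed at 35000g in 50 mM Tris-HCl pH 7.4. Triplicate incubations ran 15 min at 37 °C with 0.15 nM [3H]ketanserin and varying analogue concentrations, final 2 mL. Nonspecific binding was set with 1 μM methysergide, and bound ligand was filtered on GF/B and counted by scintillation. Inhibition curves had seven points.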

For experiment [9], the target named is T1, 5-hydroxytryptamine receptor 1A (Mus musculus). The note with it: Hippocampus.

Chain of Serotonin 2 (5-HT2) receptor (Mus musculus) (P34968 whole entry, looked up): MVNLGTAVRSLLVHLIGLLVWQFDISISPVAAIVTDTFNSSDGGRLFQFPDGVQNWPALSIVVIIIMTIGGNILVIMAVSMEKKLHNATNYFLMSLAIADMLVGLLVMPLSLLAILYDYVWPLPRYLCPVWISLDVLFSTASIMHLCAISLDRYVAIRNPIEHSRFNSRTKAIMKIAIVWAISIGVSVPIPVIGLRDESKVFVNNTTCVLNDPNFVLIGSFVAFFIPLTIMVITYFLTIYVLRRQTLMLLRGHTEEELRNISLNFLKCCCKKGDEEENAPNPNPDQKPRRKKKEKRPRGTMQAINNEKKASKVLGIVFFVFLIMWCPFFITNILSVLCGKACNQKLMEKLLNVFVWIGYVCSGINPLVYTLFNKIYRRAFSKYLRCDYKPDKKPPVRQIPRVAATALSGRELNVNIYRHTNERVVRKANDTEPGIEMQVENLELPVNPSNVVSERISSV
Chain of Serotonin 2 (5-HT2) receptor (Mus musculus) (P35363 whole entry, looked up): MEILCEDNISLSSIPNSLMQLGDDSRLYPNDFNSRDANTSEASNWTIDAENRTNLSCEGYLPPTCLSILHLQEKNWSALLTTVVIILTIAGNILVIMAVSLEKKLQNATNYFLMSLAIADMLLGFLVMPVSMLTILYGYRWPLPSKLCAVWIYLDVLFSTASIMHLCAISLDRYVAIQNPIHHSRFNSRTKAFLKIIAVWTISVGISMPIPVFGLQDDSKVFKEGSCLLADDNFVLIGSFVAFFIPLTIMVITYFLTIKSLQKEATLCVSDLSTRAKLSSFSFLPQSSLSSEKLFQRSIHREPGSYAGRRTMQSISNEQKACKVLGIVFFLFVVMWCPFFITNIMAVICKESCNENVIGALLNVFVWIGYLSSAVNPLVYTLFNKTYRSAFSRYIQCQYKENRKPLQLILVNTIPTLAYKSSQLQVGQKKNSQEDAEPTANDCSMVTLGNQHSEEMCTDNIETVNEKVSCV
Chain of Serotonin 2 (5-HT2) receptor (Mus musculus) (Q02152 whole entry, looked up): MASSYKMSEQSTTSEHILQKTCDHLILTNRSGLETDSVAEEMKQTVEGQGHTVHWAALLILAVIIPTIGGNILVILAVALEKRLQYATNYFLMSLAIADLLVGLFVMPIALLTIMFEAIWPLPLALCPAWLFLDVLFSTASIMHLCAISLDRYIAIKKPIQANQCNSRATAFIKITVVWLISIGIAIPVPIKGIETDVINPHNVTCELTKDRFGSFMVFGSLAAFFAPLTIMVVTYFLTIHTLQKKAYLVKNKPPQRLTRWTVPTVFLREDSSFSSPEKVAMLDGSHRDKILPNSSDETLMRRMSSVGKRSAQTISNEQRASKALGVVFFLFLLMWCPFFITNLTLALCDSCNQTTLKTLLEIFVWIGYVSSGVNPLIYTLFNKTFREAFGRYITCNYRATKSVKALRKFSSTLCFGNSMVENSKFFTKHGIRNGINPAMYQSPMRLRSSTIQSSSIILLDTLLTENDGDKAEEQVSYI

On to `O=C1CC2CCC1C(N1CCCCC1)C2c1c[nH]c2ccccc12` (stereo in doubt; 10b) [listing 1 of 2 here], for which the Hill coefficient (usually the slope factor of the fitted curve) in experiment [1] came to 0.9; in experiment [2], 0.88.
The corresponding values for `C1=CC2CCC1C(c1c[nH]c3ccccc13)C2N1CCCCC1` (stereo in doubt; 13b) [listing 1 of 2 here] are 0.9 and 0.69.
For `C1=CC2CCC1C(c1c[nH]c3ccccc13)C2N1CCCCC1` (stereo in doubt; 13a) [listing 1 of 2 here] the same measures were 1 and 0.93.
Take `C1=CC2CCC1C(c1c[nH]c3ccccc13)C2N1CCCCC1` (stereo in doubt; 13a) [listing 2 of 2 here]: the half-maximal inhibitory concentration (IC50) (usually the midpoint of a concentration-inhibition curve) in [3] was 18 µM; in experiment [4], 10 µM. For the same compound, the Ki (as a rule, the dissociation constant of the complex between target and ligand, obtained from inhibition or displacement) amounted to 13.5 µM in experiment [5] and 8 µM in [6].
In the case of `C1=CC2CCC1C(c1c[nH]c3ccccc13)C2N1CCCC1` (stereo in doubt; 12a) [listing 1 of 2 here], the Hill coefficient turned out to be 1 in experiment [1] and 0.95 in experiment [2].
For the compound `O=C1CC2CCC1C(N1CCCCC1)C2c1ccccc1` (stereo not drawn), the Hill coefficient in experiment [1] stood at 1.2; in [2], 0.89. Also, the IC50 in [3] is 358 µM; in experiment [4] it was 181 µM. Moreover, the inhibition constant (Ki) in [5] is 274 µM; in [6], 132 µM.
As to `C1=CC2CCC1C(c1c[nH]c3ccccc13)C2N1CCCCC1` (stereo in doubt; 13b) [listing 2 of 2 here], the 50% inhibitory concentration (IC50) came to 89 µM in [3] and 13 µM in experiment [4]. Also, the inhibition constant (Ki) in experiment [6] was found to be 9 µM.
As for `O=C1CC2CCC1C(N1CCCC1)C2c1c[nH]c2ccccc12` (stereo in doubt; 9b) [listing 1 of 2 here], the Hill coefficient came to 1 in experiment [1] and 0.47 in experiment [2].
Turning to `NCCc1c[nH]c2ccc(O)cc12` [SEROTONIN], the values for the Hill coefficient in experiment [7] and in experiment [8] were 0.75 and 0.85, respectively.
For the compound `O=C1CC2CCC1C(N1CCCCC1)C2c1c[nH]c2ccccc12` (stereo in doubt; 10a) [listing 1 of 2 here], the Hill coefficient in [1] came out at 1; in experiment [2], 1.2.
In the case of `O=C1CC2CCC1C(N1CCCC1)C2c1c[nH]c2ccccc12` (stereo in doubt; 9a) [listing 1 of 2 here], the values for the Hill coefficient in experiment [1] and in experiment [9] were 0.9 and 0.95, respectively.
As to `O=C1CC2CCC1C(N1CCCCC1)C2c1c[nH]c2ccccc12` (stereo in doubt; 10a) [listing 2 of 2 here], the IC50 in experiment [3] was determined as 86 µM; in experiment [4], 5 µM. The inhibition constant Ki in experiment [5] was 61 µM; in experiment [6], 4 µM.
The corresponding values for `O=C1CC2CCC1C(N1CCCC1)C2c1c[nH]c2ccccc12` (stereo in doubt; 9a) [listing 2 of 2 here] are 46 µM, 32 µM, 32 µM and 23 µM.
As to `C1=CC2CCC1C(c1c[nH]c3ccccc13)C2N1CCCC1` (stereo in doubt; 12b) [listing 1 of 2 here], the values for the Hill coefficient in experiment [1] and in [2] were 0.9 and 0.61, respectively.
In the case of `C1=CC2CCC1C(c1c[nH]c3ccccc13)C2N1CCCC1` (stereo in doubt; 12b) [listing 2 of 2 here], the figures for the IC50 in experiment [3] and in [4] were 47 µM and 24 µM, respectively. In addition, in experiment [6], the inhibition constant Ki is 17 µM.
The corresponding values for `O=C1CC2CCC1C(N1CCCC1)C2c1c[nH]c2ccccc12` (stereo in doubt; 9b) [listing 2 of 2 here] are 53 µM, 96 µM and 70 µM.
`O=C1CC2CCC1C(N1CCCCC1)C2c1c[nH]c2ccccc12` (stereo in doubt; 10b) [listing 2 of 2 here]: the IC50 in [3] worked out at 160 µM; in experiment [4], 84 µM. Besides, the Ki came out at 115 µM in [5] and 61 µM in [6].
The corresponding values for `C1=CC2CCC1C(c1c[nH]c3ccccc13)C2N1CCCC1` (stereo in doubt; 12a) [listing 2 of 2 here] are 12 µM, 19 µM, 8.5 µM and 14 µM.
